Source: ChEMBL document CHEMBL1949495, “Synthesis and cytotoxicity evaluation of biaryl-based chalcones and their potential in TNFα-induced nuclear factor-κB activation inhibition” (Eur J Med Chem, 2012)

Legend:
Format in all cases: functional, cell-based
[1] = Cytotoxicity against human CNE2 cells assessed as total cell protein after 48 hrs by SRB assay; settings: CNE-2, 48 h
In short: (§1)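 Cells kept in RPMI-1640 with 2 mM glutamine, 10% FBS, penicillin/streptomycin, 37 °C, 5% CO2. Seeded 5000 cells/well, grown 24 h, then serial dilutions from 10 mM DMSO stocks added in medium (final DMSO 0.5%), triplicate, 48 h. TCA fixation at 4 °C for 1 h, 0.4% SRB stain, dye solubilized in 10 mM Tris pH 10.4, OD 515 nm. IC50 by nonlinear regression of % control viability vs log concentration; experiments repeated at least twice.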

MCF7 = test: Cytotoxicity against human MCF7 cells assessed as total cell protein after 48 hrs by SRB assay; settings: MCF7, 48 h; in short: as §1
A549 = test: Cytotoxicity against human A549 cells assessed as total cell protein after 48 hrs by SRB assay; settings: A549, 48 h; in short: as §1
HepG2 = test: Cytotoxicity against human HepG2 cells assessed as total cell protein after 48 hrs by SRB assay; settings: HepG2, 48 h; in short: as §1
SW480 = test: Cytotoxicity against human SW480 cells assessed as total cell protein after 48 hrs by SRB assay; settings: SW480, 48 h; in short: as §1

## COc1cc(/C=C/C(=O)c2cccc(-c3cccc(F)c3)c2)ccc1O
[1]
  IC50: 5.69 µM
MCF7
  IC50: 14.2 µM
A549
  IC50: 9.9 µM
HepG2
  IC50: 6.83 µM
SW480
  IC50: 6.74 µM

## O=C(/C=C/c1ccc(Cl)cc1)c1cccc(-c2cccc(F)c2)c1
[1]
  IC50: 9.06 µM
MCF7
  IC50: 18.2 µM
A549
  IC50: 15.4 µM
HepG2
  IC50: 10.4 µM
SW480
  IC50: 16.9 µM

## O=C(/C=C/c1cccc(Br)c1)c1cccc(-c2cccc(F)c2)c1
[1]
  IC50: 6.55 µM
MCF7
  IC50: 12.7 µM
A549
  IC50: 9.12 µM
HepG2
  IC50: 6.98 µM
SW480
  IC50: 8.61 µM

## COc1ccccc1/C=C/C(=O)c1cccc(-c2cccc(F)c2)c1
[1]
  IC50: 10.4 µM
MCF7
  IC50: 18.9 µM
A549
  IC50: 15.5 µM
HepG2
  IC50: 15.4 µM
SW480
  IC50: 16.6 µM

## COc1ccc(/C=C/C(=O)c2cccc(-c3cccc(F)c3)c2)cc1
[1]
  IC50: 0.74 µM
MCF7
  IC50: 3.08 µM
A549
  IC50: 2.44 µM
HepG2
  IC50: 1.72 µM
SW480
  IC50: 4.51 µM

## COc1ccc(/C=C/C(=O)c2cccc(-c3cccc(F)c3)c2)cc1OC
[1]
  IC50: 0.77 µM
MCF7
  IC50: 4.62 µM
A549
  IC50: 1.94 µM
HepG2
  IC50: 1.17 µM
SW480
  IC50: 2.97 µM

## COc1cccc(/C=C/C(=O)c2cccc(-c3cccc(F)c3)c2)c1OC
[1]
  IC50: 10 µM
MCF7
  IC50: 11.7 µM
A549
  IC50: 8.9 µM
HepG2
  IC50: 9.2 µM
SW480
  IC50: 13.5 µM

## O=C(/C=C/c1ccccc1Br)c1cccc(-c2cccc(F)c2)c1
[1]
  IC50: 8.91 µM
MCF7
  IC50: 20 µM
A549
  IC50: 12.4 µM
HepG2
  IC50: 12.8 µM
SW480
  IC50: 14.8 µM

## O=C(/C=C/c1ccc(Br)cc1)c1cccc(-c2cccc(F)c2)c1
[1]
  IC50: 10.5 µM
MCF7
  IC50: 18.3 µM
A549
  IC50: 19.8 µM
HepG2
  IC50: 9.92 µM
SW480
  IC50: 18.2 µM

## O=C(/C=C/c1cccc(-c2ccc(F)cc2)c1)c1ccc(F)cc1
[1]
  IC50: 7.39 µM
MCF7
  IC50: 14.1 µM
A549
  IC50: 12.2 µM
HepG2
  IC50: 12.3 µM
SW480
  IC50: 13.5 µM

## O=C(/C=C/c1cccc(-c2ccc(F)cc2)c1)c1ccc(O)cc1
[1]
  IC50: 5.51 µM
MCF7
  IC50: 10.8 µM
A549
  IC50: 8.36 µM
HepG2
  IC50: 5.12 µM
SW480
  IC50: 12 µM

## COc1ccc(/C=C/C(=O)c2ccc(N)c(-c3ccc(F)cc3)c2)cc1
[1]
  IC50: 1.6 µM
MCF7
  IC50: 7.58 µM
A549
  IC50: 4.31 µM
HepG2
  IC50: 3.75 µM
SW480
  IC50: 7.23 µM

## COc1ccc(/C=C/C(=O)c2ccc(NC(C)=O)c(-c3ccc(F)cc3)c2)cc1OC
[1]
  IC50: 2.74 µM
MCF7
  IC50: 15 µM
A549
  IC50: 7.38 µM
HepG2
  IC50: 5.63 µM
SW480
  IC50: 5.35 µM

## COc1ccc(/C=C/C(=O)c2ccc(N)c(-c3ccc(F)cc3)c2)cc1OC
[1]
  IC50: 3.51 µM
MCF7
  IC50: 15 µM
A549
  IC50: 8.63 µM
HepG2
  IC50: 3.78 µM
SW480
  IC50: 6.64 µM

## COc1ccc(/C=C/C(=O)c2ccc(N)c(-c3ccc(F)cc3)c2)c(OC)c1
[1]
  IC50: 6.29 µM
MCF7
  IC50: 10.8 µM
A549
  IC50: 14.4 µM
HepG2
  IC50: 7.74 µM
SW480
  IC50: 12.4 µM

## COc1ccc(OC)c(/C=C/C(=O)c2ccc(N)c(-c3ccc(F)cc3)c2)c1
[1]
  IC50: 6.71 µM
MCF7
  IC50: 8.92 µM
A549
  IC50: 7.04 µM
HepG2
  IC50: 4.01 µM
SW480
  IC50: 7.83 µM

## COc1cccc(/C=C/C(=O)c2ccc(N)c(-c3ccc(F)cc3)c2)c1OC
[1]
  IC50: 11.3 µM
MCF7
  IC50: 13.3 µM
A549
  IC50: 13.3 µM
HepG2
  IC50: 7.37 µM
SW480
  IC50: 12.5 µM

## COc1cc(/C=C/C(=O)c2ccc(N)c(-c3ccc(F)cc3)c2)ccc1O
[1]
  IC50: 5.75 µM
MCF7
  IC50: 10.5 µM
A549
  IC50: 12.2 µM
HepG2
  IC50: 4.3 µM
SW480
  IC50: 8.35 µM

## COc1cc(/C=C/C(=O)c2ccc(N)c(-c3ccc(F)cc3)c2)cc(OC)c1OC
[1]
  IC50: 4.6 µM
MCF7
  IC50: 9.03 µM
A549
  IC50: 6.07 µM
HepG2
  IC50: 4.21 µM
SW480
  IC50: 6.12 µM

## Nc1ccc(C(=O)/C=C/c2ccc(O)c(F)c2)cc1-c1ccc(F)cc1
[1]
  IC50: 18.1 µM
MCF7
  IC50: 18.3 µM
A549
  IC50: 24.5 µM
HepG2
  IC50: 11.7 µM
SW480
  IC50: 31.7 µM

## COc1cc(/C=C/C(=O)c2ccc(N)c(-c3ccc(F)cc3)c2)cc(Br)c1O
[1]
  IC50: 25.5 µM
MCF7
  IC50: 40.5 µM
A549
  IC50: > 50 µM
HepG2
  IC50: 4.73 µM
SW480
  IC50: 22.9 µM

## COc1ccc(/C=C/C(=O)c2ccc(N)c(-c3ccc(F)cc3)c2)cc1O
A549
  IC50: 0.94 µM

## COc1ccc(-c2cc(C(=O)/C=C/c3ccc(F)cc3)ccc2N)cc1OC
[1]
  IC50: 7.93 µM
MCF7
  IC50: 19.4 µM
A549
  IC50: 18 µM
HepG2
  IC50: 8.96 µM
SW480
  IC50: 14.7 µM

## COc1ccc(/C=C/C(=O)c2ccc(N)c(-c3ccc(OC)c(OC)c3)c2)c(OC)c1
[1]
  IC50: 8.34 µM
MCF7
  IC50: 6.49 µM
A549
  IC50: 2.21 µM
HepG2
  IC50: 2.13 µM
SW480
  IC50: 9.3 µM

## COc1ccc(OC)c(/C=C/C(=O)c2ccc(N)c(-c3ccc(OC)c(OC)c3)c2)c1
[1]
  IC50: 6.59 µM
MCF7
  IC50: 6.33 µM
A549
  IC50: 6.2 µM
HepG2
  IC50: 2.1 µM
SW480
  IC50: 6.49 µM

## COc1ccc(-c2cc(C(=O)/C=C/c3cccc(OC)c3OC)ccc2N)cc1OC
[1]
  IC50: 6.6 µM
MCF7
  IC50: 10.2 µM
A549
  IC50: 6.54 µM
HepG2
  IC50: 5.36 µM
SW480
  IC50: 8.33 µM

## COc1ccc(-c2cc(C(=O)/C=C/c3cc(OC)c(OC)c(OC)c3)ccc2N)cc1OC
[1]
  IC50: 4.33 µM
MCF7
  IC50: 6.58 µM
A549
  IC50: 4.62 µM
HepG2
  IC50: 2.68 µM
SW480
  IC50: 5.63 µM

## COc1ccc(/C=C/C(=O)c2cccc(Br)c2)cc1
A549
  IC50: 34.2 µM

## COc1ccc(/C=C/C(=O)c2cccc(Br)c2)cc1OC
A549
  IC50: 9.43 µM

## COc1ccc(/C=C/C(=O)c2cccc(Br)c2)cc1O
A549
  IC50: 5.88 µM

## COc1ccc(/C=C/C(=O)c2cccc(-c3ccc(F)cc3)c2)cc1
[1]
  IC50: 5.55 µM
MCF7
  IC50: 16.4 µM
A549
  IC50: 11.2 µM
HepG2
  IC50: 5.65 µM
SW480
  IC50: 8.35 µM

## COc1ccc(/C=C/C(=O)c2cccc(-c3ccc(F)cc3)c2)cc1OC
[1]
  IC50: 5.55 µM
MCF7
  IC50: 11.6 µM
A549
  IC50: 11.8 µM
HepG2
  IC50: 5.37 µM
SW480
  IC50: 6.49 µM

## COc1ccc(/C=C/C(=O)c2cccc(-c3cccc(F)c3)c2)cc1O
A549
  IC50: 0.5 µM

## COc1ccc(/C=C/C(=O)c2cccc(-c3ccc(F)nc3)c2)cc1O
A549
  IC50: 2.06 µM
